Bioassay records as filed in PubChem.
Hits are enriched below; roughly 2.3% of the tested compounds scored in any of these assays.
OXTR agonist: human OXTR agonists, primary screen, fluorescence, CHO-OTR cells, Fluo-8 calcium; Oxytocin receptor (Homo sapiens), P30559; Fluo-8 calcium fluorescence; normalized: DMSO 0%, oxytocin 100%; activation, % at 3 µM; 320,000 tested, 0.32% active; AID 2435, 2010;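 active = activation above the mean of all tested compounds plus 3 SD, cutoff set per screening run, cut at about 20% in these data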;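 also: peak over basal fluorescence ratio from a 100 s FLIPR kinetic read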
Target sequence (P30559 whole entry, looked up): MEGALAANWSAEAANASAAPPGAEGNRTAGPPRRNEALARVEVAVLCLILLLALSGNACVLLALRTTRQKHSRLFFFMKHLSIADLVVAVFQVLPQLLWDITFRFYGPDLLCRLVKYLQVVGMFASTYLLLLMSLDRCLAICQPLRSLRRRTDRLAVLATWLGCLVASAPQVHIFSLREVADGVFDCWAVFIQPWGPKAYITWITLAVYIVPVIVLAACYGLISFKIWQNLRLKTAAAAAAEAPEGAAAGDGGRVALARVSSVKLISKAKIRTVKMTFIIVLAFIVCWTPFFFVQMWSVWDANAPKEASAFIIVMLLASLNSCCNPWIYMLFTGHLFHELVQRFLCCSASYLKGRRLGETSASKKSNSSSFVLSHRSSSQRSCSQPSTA
V1aR counter: agonists of human V1a receptor, primary screen, counter-screen for OXTR agonist project, fluorescence, CHO-V1R cells. Vasopressin V1a receptor (Homo sapiens), P37288. Fluo-8 calcium fluorescence, agonist mode; 0% DMSO, 100% 3 nM vasopressin. activation, % at 3 µM. 320,000 tested, 0.25% active;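 active = activation above the mean activation of all tested compounds plus 3 SD, per screening run, cut at about 20% in these data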;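 also: signal is peak over basal fluorescence ratio across a 100 second FLIPR read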
TAAR1 ag: human TAAR1 agonists, primary screen, Fluo-8 calcium fluorescence, CHO RD-HGA16 cells; vehicle wells 0%, saturating PEA agonist 100%; AID 624467, 2012; activation, % at 3 µM; Trace amine-associated receptor 1 (Homo sapiens), Q96RJ0; 360,000 tested, 0.99% active;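 active = activation above the mean activation of all test compounds in the run plus 3 SD, cut at about 38% in these data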
Target sequence (Q96RJ0 whole entry, looked up): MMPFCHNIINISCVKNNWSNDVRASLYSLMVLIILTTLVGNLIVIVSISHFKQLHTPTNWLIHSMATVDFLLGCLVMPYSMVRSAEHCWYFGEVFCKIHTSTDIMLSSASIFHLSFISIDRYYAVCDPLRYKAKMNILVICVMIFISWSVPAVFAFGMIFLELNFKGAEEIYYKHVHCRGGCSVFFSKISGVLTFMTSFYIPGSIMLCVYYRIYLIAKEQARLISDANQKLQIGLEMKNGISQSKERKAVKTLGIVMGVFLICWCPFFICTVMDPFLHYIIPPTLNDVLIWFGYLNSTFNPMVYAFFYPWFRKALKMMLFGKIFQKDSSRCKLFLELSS
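Benchmarks: low control DMSO, high control PEA (EC100); System: CHO RD-HGA16 cells carrying human TAAR1 plus Gα16; Detection: Fluo-8 fluorescence, 5 s baseline then 140 s kinetic read; Schedule: 17-24 h plating, Fluo-8 75 min 37 °C, 30 min RT; Read-out basis: % activation from peak over basal fluorescence ratio, DMSO-to-PEA scaled.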
TAAR1 antagonist: human TAAR1 antagonists, primary screen, Fluo-8 calcium fluorescence, CHO RD-HGA16 cells. Trace amine-associated receptor 1 (Homo sapiens), Q96RJ0. antagonist. inhibition, % at 3 µM. 360,000 tested, 1.5% active. AID 624466, 2012;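 active = inhibition above a per-plate cutoff, the mean inhibition of test compounds on that plate plus 3 SD, cut at about 49% in these data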;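 also: 0% = DMSO plus EC80 beta-PEA response and 100% = DMSO alone without agonist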
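System: RD-HGA16 CHO cells with stable hTAAR1 and Gα16 | Probe or stimulus: EC80 β-phenethylamine stimulus | Dosing: 3 µM, single point | Times: Dye loading 75 min at 37 °C, then 30 min room temperature | Measured by: Fluo-8 calcium-sensitive fluorescence | Read-out basis: % inhibition of agonist calcium response | Replicates: n of 1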
OXTR potentiator: human OXTR potentiators, primary screen, fluorescence, CHO-OTR cells, Fluo-8 calcium; Oxytocin receptor (Homo sapiens), P30559; Fluo-8 calcium fluorescence, potentiator mode; 0% = oxytocin EC15, 100% = EC100; activation, % at 3 µM; 320,000 tested, 0.061% active;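 active = activation above that plate's cutoff, the mean activation of tested compounds plus 3 SD, cut at about 6.6% in these data, passing the limit was not always enough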;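 also: 100% uses oxytocin at 75 nM as the full agonist control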
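Assay system: CHO cell line stably expressing human OTR. Reagent: EC15 oxytocin agonist. Dosing: single dose, 3.0 µM nominal final compound concentration. Timing: compound 6 min at room temperature before oxytocin, 100 s read. Signal: kinetic Fluo-8 calcium fluorescence. Controls: oxytocin EC15 low and EC100 high.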
TAAR1 ag confirm: human TAAR1 agonists, retest of hits, confirmation, Fluo-8 calcium fluorescence, CHO RD-HGA16 cells. shares compounds with TAAR1 ag. activation, % at 3 µM. scaled: DMSO 0%, maximal phenethylamine 100%. 2,400 tested, 82% active;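 active = activation above a cutoff set at the run's mean compound activation plus 3 SD, cut at about 39% in these data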
Ga16 nonsel ag: nonselective calcium mobilization agonists, CHO-Ga16 cells, counter-screen for hTAAR1 agonist project, cell-based, fluorescence, CHO-Ga16 parental line; activation, % at 3 µM; 2,400 tested, 50% active; shares compounds with TAAR1 ag; Fluo-8 calcium fluorescence; normalized to maximal ATP response, DMSO zero; AID 651787, 2012;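 active = activation above the run cutoff, the mean activation over all tested wells plus 3 SD, cut at about 12% in these data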;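 also: 0% = DMSO wells and 100% = maximal ATP response on the peak over basal ratio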
TAAR1 desensitize: TAAR1 desensitization by agonist hits, confirmation, counter-screen for TAAR1 agonist project, cell-based, fluorescence, tachyphylaxis; shares compounds with TAAR1 ag; CHO RD-HGA16 hTAAR1, Fluo-8 calcium, beta-PEA response inhibition; inhibition, % at 3 µM; 2,400 tested, 46% active;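 active = inhibition above the run cutoff, the mean inhibition of all test compounds plus 3 SD, cut at about 49% in these data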;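 also: beta-PEA stimulus applied at its EC80; loss of beta-PEA calcium signal after compound pretreatment read as receptor desensitization; 0% = DMSO with beta-PEA at EC80 and 100% = DMSO alone without agonist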
Ga16 antag count: inhibition of ATP-evoked calcium response in CHO-Ga16 cells, counter-screen for TAAR1 agonist project, cell-based, fluorescence. inhibition, % at 3 µM. shares compounds with TAAR1 ag. CHO-Ga16 ATP-induced calcium, Fluo-8 fluorescence. 2,400 tested, 39% active;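 active = inhibition above the plate's mean compound inhibition plus 3 SD, computed per plate, cut at about 22% in these data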;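 also: 0% = EC80 ATP with DMSO and 100% = DMSO wells without ATP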
* = called active by the depositor; / = no result given.

SMILES	OXTR agonist	V1aR counter	TAAR1 ag	TAAR1 antagonist	OXTR potentiator	TAAR1 ag confirm	Ga16 nonsel ag	TAAR1 desensitize	Ga16 antag count
CC(C)(C)c1cc(C(=O)NNC(=O)Nc2ccccc2)n(Cc2ccccc2)n1	-1	0	-2	1	-1	/	/	/	/
Cc1nnc(NC(=O)C(C)Sc2nnc(CCNC(=O)c3ccccc3F)n2C)s1 (centres undefined)	0	0	2	-3	-2	/	/	/	/
Cc1cc2[nH]c(=O)c(=O)[nH]c2cc1S(=O)(=O)NC1CCCCC1C (centres undefined)	0	2	/	/	-4	/	/	/	/
O=c1cc(CSc2n[nH]c(=O)n2C2CC2)c2ccc(O)cc2o1	0	-1	1	-10	-3	/	/	/	/
O=c1c(Cl)c(Cl)cnn1Cc1nnc(-c2ccccc2Br)o1	/	/	122*	104*	/	141*	111*	106*	99*
Cc1cccc(NC(=O)c2nc[nH]c2C(=O)NCCCNC(=O)c2[nH]cnc2C(=O)Nc2cccc(C)c2)c1	2	0	10	38	-4	/	/	/	/
O=C(Nc1ccc(F)cc1)N1CCc2ccccc2C1	0	0	46*	-8	-8	41*	2	0	6
CC(/C=N/n1cnnc1)=C\c1ccccc1	18	4	102*	-10	-9	87*	63*	31	14
CC(C)Oc1ccc(S(=O)(=O)N2CCOCC2)cc1NC(=O)C(C)Oc1ccc(F)cc1 (centres undefined)	-2	-1	0	-13	-4	/	/	/	/
COC(=O)c1sc(C(C)(C)C)cc1CSc1ccccc1	0	0	1	-51	8	/	/	/	/
Fc1ccc(NC(=S)N2CCc3ccccc3C2)c(F)c1	-1	0	43*	18	2	72*	13*	21	4
O=[N+]([O-])C1=CC=C2C(=NC3(CCCCC3)N2O)C1=NCCc1ccccc1	/	/	44*	14	/	79*	1	50*	4
C[C@H](c1ccccc1)N1C[C@@H](COCc2ccccc2)Oc2cccc(F)c2S1(=O)=O	/	/	2	10	/	/	/	/	/
Cc1ccc(-c2nnn(CC(=O)NCCc3ccc4c(c3)OCO4)n2)cc1	0	0	78*	67*	-6	47*	10	23	16
COc1cccc(N2CN(CCc3ccccc3)CNC2=S)c1	-1	-1	96*	81*	4	93*	1	80*	1
COc1ccc(CN(C)C(=O)c2ccc(NS(=O)(=O)c3ccc(F)cc3)cc2)c(OC)c1	0	4	2	-10	-11	/	/	/	/
CCN(CC)C(=O)C1=C(C)N(Cc2ccccc2)C(=O)C(CC(=O)NCCCCc2ccccc2)C1 (centres undefined)	/	/	8	-10	/	/	/	/	/
COc1ccc2oc(C(=O)OCC(=O)NCc3ccccc3OC)c(C)c2c1	-1	-1	70*	91*	-4	23	5	52*	15
COc1ccccc1N1CCN(Cc2nc(-c3ccc(F)cc3)oc2C)CC1	0	1	1	10	-14	/	/	/	/
CCN1/C(=C/C(C)=O)Sc2ccc(OC)cc21	-3	-1	2	-14	-7	/	/	/	/
CCNC(=O)N(C)[C@H]1C[C@H]2c3[nH]c4c(-c5ccccc5)cccc4c3CCN2C(=O)[C@H]1[C@H](C)O	/	/	4	18	/	/	/	/	/
Cc1cc(C(=O)CCl)c(C)n1CCc1ccccc1	-2	0	64*	47	1	71*	7	66*	7
CC1Cc2ccccc2N1C(=O)CN1CCC(C(N)=O)CC1 (centres undefined)	0	2	0	-16	-16	/	/	/	/
CCOC(=O)[C@]12CCCC=C1N(Cc1ccc3c(c1)OCO3)C(=O)[C@H](CC(=O)NCCc1ccccc1OC)C2	/	/	74*	28	/	75*	-2	69*	10
CCCc1c(C(=O)N/N=C/c2ccc(C)o2)nnn1-c1nonc1N	/	/	17	14	/	/	/	/	/
SMILES	OXTR agonist	V1aR counter	TAAR1 ag	TAAR1 antagonist	OXTR potentiator	TAAR1 ag confirm	Ga16 nonsel ag	TAAR1 desensitize	Ga16 antag count
CC1Sc2ccc(S(=O)(=O)NCCc3ccc(S(N)(=O)=O)cc3)cc2NC1=O (centres undefined)	-1	1	1	12	-6	/	/	/	/
COc1ccccc1-c1csc(NC(=O)c2cc(-c3cccs3)nc3ccccc23)n1	0	0	2	10	-9	/	/	/	/
CCOC(=O)C1=C(Cc2ccc(C)cc2)C(=O)c2ccccc2C1=O	5	4	54*	54*	-5	19	23*	42	44*
Cc1ccc(Oc2ccc(Oc3ccc(C)cc3)nn2)cc1	-3	-2	66*	68*	5	5	17*	12	17
CCCCCn1nnc2c(=O)oc3ccccc3c21	-1	0	1	4	-8	/	/	/	/
COC(=O)C1=C(C)N(Cc2cccc(C(F)(F)F)c2)C(=NCc2ccc3c(c2)OCO3)NC1c1ccc(F)cc1 (centres undefined)	/	/	48*	50*	/	35	15*	44	36*
Nc1cc(OC(=O)c2c(F)cccc2Cl)nn1S(=O)(=O)c1ccccc1	-1	0	54*	-7	-10	51*	22*	10	18
CC(=O)c1cccc(NC(=O)N2CCc3ccccc3C2)c1	1	2	56*	19	-1	62*	5	24	18
Cc1cc(C)cc(-n2c(C)cc(/C=N/NC(=O)c3ccncc3)c2C)c1	1	-1	11	-7	3	/	/	/	/
